Measurements from ChEMBL document CHEMBL3763158, “Sampangine (a Copyrine Alkaloid) Exerts Biological Activities through Cellular Redox Cycling of Its Quinone and Semiquinone Intermediates” (J Nat Prod, 2015).
The source made the active and inactive calls. No cut-off for these calls is given here.

Experiments:
[1] = test system: MDA-MB-231; experiment: Cytotoxicity against human MDA-MB-231 cells at 1 to 30 uM after 48 hrs by sulforhodamine B assay; assay type: functional, cell-based
[2] = test system: T47D; experiment: Activation of hypoxia-induced HIF-1 in human T47D cells cotransfected with pHRE-luciferase plasmid at 1 to 3 uM preincubated for 30 mins followed by hypoxia induction measured after 16 hrs by luciferase reporter gene assay; assay type: cell-based
In short: (§1)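 T47D cells transfected with pHRE-luc construct, exposed to hypoxia (1% O2, 16 h) with compound. Luciferase activity read; % inhibition = [1 − (luciferase)compound/(luciferase)control] × 100 against hypoxic media control. Emetine as positive control. Parallel viability by SRB. Average ± SD, n = 3.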

[3] = test system: T47D; experiment: Increase in oxygen consumption rate in digitonin permeabilized human T47D cells assessed as reinitiation of sodium azide-stalled cellular respiration by oxytherm Clark-type electrode assay in presence of ascorbate relative to compound alone; assay type: functional, cell-based
In short: (§2)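 Digitonin-permeabilized T47D cells given sequential additions: NaN3 (10 mM) to suppress mitochondrial respiration, then compound (30 μM), solvent (2-propanol, 0.6%) or ascorbate (1 and 5 mM), all final. OCR after each addition normalized to NaN3 value; mean ± range of two experiments.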

[4] = test system: MDA-MB-231; experiment: Cytostatic activity against human MDA-MB-231 cells at 1 to 30 uM after 48 hrs by sulforhodamine B assay; assay type: functional, cell-based
[5] = test system: T47D; experiment: Increase in oxygen consumption rate in human T47D cells by oxytherm Clark-type electrode assay; assay type: functional, cell-based
In short: (§3)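 Intact T47D cells; oxygen consumption rate measured by Oxytherm Clark electrode with or without compound, normalized to untreated control. FCCP as positive control. Mean + range of two independent experiments.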

[6] = test system: T47D; experiment: Increase in oxygen consumption rate of mitochondrial state 4 respiration in human T47D cells assessed as reinitiation of oligomycin-stalled cellular respiration by Clark-type oxygen electrode assay; assay type: functional, cell-based
In short: (§4)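 Clark electrode oxygen consumption in cells with oligomycin (F0F1-ATPase inhibitor) stalling respiration, then compound added to test reinitiation; FCCP as standard uncoupler reference.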

[7] = test system: T47D; experiment: Increase in oxygen consumption rate in digitonin permeabilized human T47D cells assessed as reinitiation of sodium azide-stalled cellular respiration at 30 uM relative to control; assay type: functional; in short: as §2
[8] = test system: T47D; experiment: Cytostatic activity against human T47D cells at 1 to 30 uM after 48 hrs by sulforhodamine B assay in presence of ascorbate; assay type: functional, cell-based
[9] = test system: T47D; experiment: Effect on mitochondrial membrane potential in human T47D cells at 30 uM after 30 mins by TMRM dye based fluorescence microscopy; assay type: functional, cell-based
In short: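 T47D cells loaded with TMRM+ (37 °C, 2 h), then compound for 30 min; live epifluorescence imaging, fluorescence quantified per outlined cell in random fields. FCCP as positive control. Average ± SD from 20 cells.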

[10] = test system: T47D; experiment: Induction of alteration in […] in human T47D cells assessed as intracellular calcium level at 30 uM after 30 mins by fura-2 dye based fluorescence assay; assay type: functional, cell-based
In short: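 T47D cells loaded with fura-2 per manufacturer's instructions and treated 30 min; per-cell 340/380 nm excitation ratio taken as Ca2+ indicator by live microscopy. Average ± SD of 20 cells.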

[11] = test system: T47D; experiment: Increase in oxygen consumption rate in digitonin permeabilized human T47D cells at 30 uM relative to control; assay type: functional; in short: as §2
[12] = Neurotoxicity against rat CGN assessed as neuronal cell death at 30 uM after 24 hrs by Hoechst 33342/propidium iodide staining based assay; assay type: toxicity
In short: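 Primary cerebellar granule neurons from rat pups, cultured 6–10 days, then exposed 24 h. Stained with Hoechst 33342 and propidium iodide; live (PI negative, healthy nuclei) versus dead or dying (PI positive, or condensed/fragmented nuclei) cells counted.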

[13] = test system: Saccharomyces cerevisiae; experiment: Increase in oxygen consumption rate in Saccharomyces cerevisiae at 10 to 30 uM by oxytherm Clark-type electrode assay; assay type: functional, organism-based
In short: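 Budding yeast oxygen consumption followed with an Oxytherm Clark electrode, with and without compound. Values normalized to untreated control; average + SD of three independent determinations, p < 0.05 significance versus untreated.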

[14] = test system: T47D; experiment: Inhibition of hypoxia-induced HIF-1 in human T47D cells cotransfected with pHRE-luciferase plasmid at 10 to 30 uM preincubated for 30 mins followed by hypoxia induction measured after 16 hrs by luciferase reporter gene assay; assay type: cell-based; in short: as §1
[15] = test system: T47D; experiment: Increase in oxygen consumption rate in human T47D cells at 30 uM by oxytherm Clark-type electrode assay relative to control; assay type: functional; in short: as §3
[16] = test system: MDA-MB-231; experiment: Cytostatic activity against human MDA-MB-231 cells at 1 to 30 uM after 48 hrs by sulforhodamine B assay in presence of ascorbate; assay type: functional, cell-based
[17] = test system: T47D; experiment: Cytotoxicity against human T47D cells at 1 to 30 uM after 48 hrs by sulforhodamine B assay; assay type: functional, cell-based
[18] = test system: Hep 3B2; experiment: Increase in oxygen consumption rate of mitochondrial state 4 respiration in human Hep3B cells assessed as reinitiation of oligomycin-stalled cellular respiration by Clark-type oxygen electrode assay; assay type: functional, cell-based; in short: as §4
[19] = test system: T47D; experiment: Cytostatic activity against human T47D cells at 1 to 30 uM after 48 hrs by sulforhodamine B assay; assay type: functional, cell-based

For O=C1c2ccccc2-c2nccc3ccnc1c23 [SAMPANGINE], the Activity [1] was “Active”, the Activity [2] was “Dose-dependent effect” and the Activity [3] was “Dose-dependent effect”. The Activity [4] was “Active”, the Activity [5] was “Dose-dependent effect” and the Activity [6] was “Dose-dependent effect”. For the same compound, the Activity [7] was 48%, the Activity [8] was “Active” and the Activity [9] was “Active”. For the same compound, the Activity [10] was “inactive”, the Activity [11] was 46% and the Activity [12] was “Toxic”. The Activity [13] was “Active”, the inhibition [14] was “Dose-dependent effect” and the Activity [15] was 50%. For the same compound, the “fold change (FC)” value [15] was 1.5, the Activity [16] was “Active” and the Activity [17] was “Active”. The Activity [18] was “Active” and the Activity [19] was “Active”.
